pIC50: −log10 of the molar value.
Tests used:
[1] = Plasma concentration in Wistar rat at 100 mg/kg, po after 3 hrs; assay type: ADME, organism-based; design: dose 100 mg/kg, route oral
Outline: (§1)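 Male Wistar rats on 12 h light/dark cycle dosed orally at 100 mg/kg in PEG-400. Plasma and brain collected from the same animal at 3 h (±5 min). Blood drawn from caudal vena cava into EDTA and centrifuged for plasma. Brain taken after cardiac perfusion with 0.9% NaCl and homogenized in one volume cold phosphate buffer pH 7.4.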

[2] = Ratio of drug level from brain to plasma in Wistar rat at 100 mg/kg, po after 3 hrs; assay type: ADME, organism-based; design: dose 100 mg/kg, route oral; details: read-out: BPR; outline: as §1
[3] = molecular target: T1, Orexin/Hypocretin receptor type 1 (Homo sapiens, UniProt O43613); experiment: Antagonist activity at human OX1R expressed in CHO cells assessed as inhibition of calcium mobilization by FLIPR assay; assay type: functional, cell-based
T1 sequence (O43613 whole entry): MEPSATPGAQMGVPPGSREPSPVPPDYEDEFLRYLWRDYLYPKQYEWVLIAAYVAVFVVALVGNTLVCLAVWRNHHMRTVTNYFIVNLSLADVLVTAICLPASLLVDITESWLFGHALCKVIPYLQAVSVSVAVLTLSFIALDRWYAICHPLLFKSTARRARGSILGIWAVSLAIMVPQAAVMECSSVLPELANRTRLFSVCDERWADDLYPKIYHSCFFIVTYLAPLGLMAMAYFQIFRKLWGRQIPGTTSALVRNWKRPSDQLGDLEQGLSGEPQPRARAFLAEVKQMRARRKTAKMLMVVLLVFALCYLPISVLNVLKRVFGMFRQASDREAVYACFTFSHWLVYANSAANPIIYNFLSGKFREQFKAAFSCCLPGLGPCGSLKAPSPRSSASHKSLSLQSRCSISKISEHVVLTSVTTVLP

Orexin receptor type 2 = molecular target: T2, Orexin receptor type 2 (Homo sapiens, UniProt O43614); experiment: Antagonist activity at human OX2R expressed in CHO cells assessed as inhibition of calcium mobilization by FLIPR assay; assay type: functional, cell-based
T2 sequence (O43614 whole entry): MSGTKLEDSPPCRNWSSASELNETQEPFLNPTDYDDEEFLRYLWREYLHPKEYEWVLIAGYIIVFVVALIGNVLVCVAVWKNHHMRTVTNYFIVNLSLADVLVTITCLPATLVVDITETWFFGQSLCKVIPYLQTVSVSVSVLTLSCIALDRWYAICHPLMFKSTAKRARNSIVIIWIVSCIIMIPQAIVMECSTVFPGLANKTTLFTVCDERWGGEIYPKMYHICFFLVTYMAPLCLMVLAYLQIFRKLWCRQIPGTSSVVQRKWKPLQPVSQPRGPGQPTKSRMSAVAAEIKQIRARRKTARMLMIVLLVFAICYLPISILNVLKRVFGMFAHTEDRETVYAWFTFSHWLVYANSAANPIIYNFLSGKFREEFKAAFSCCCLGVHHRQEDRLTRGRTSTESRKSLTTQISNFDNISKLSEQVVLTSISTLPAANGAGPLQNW
Outline: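 CHO cells stably expressing human OX2R, loaded with fluo-3 AM calcium dye at 37 °C in 5% CO2, then washed. Antagonist added at varying concentrations before an approximate EC80 of orexin A. Ca2+ mobilization read by FLIPR; IC50 taken as concentration inhibiting 50% of the orexin A-induced calcium response.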

[4] = Drug uptake in Wistar rat brain at 100 mg/kg, po after 3 hrs; assay type: ADME, organism-based; design: dose 100 mg/kg, route oral; details: read-out: Drug uptake; outline: as §1
Rattus norvegicus [5] = experiment: Sleep-promoting activity in Wistar rat electroencephalographic model assessed as time spent in non-rapid eye movement sleep at 100 mg/kg, po measured over 12 hrs relative to total sleep time (reference value: 85.4 to 87.3%); assay type: functional
Outline: (§2)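 Freely moving adult male Wistar rats carrying radiotelemetric implants recording EEG, EMG and locomotor activity in the home cage. Oral dose of 100 mg/kg in 100% PEG-400 given at the start of the dark phase. Crossover design with 12 or 16 rats per group and at least 4-day washout. Read-outs over the 12 h night versus vehicle; means ± SEM, paired t-test.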

Rattus norvegicus [6] = experiment: Sleep-promoting activity in Wistar rat electroencephalographic model assessed as increase in time spent in non-rapid eye movement sleep at 100 mg/kg, po measured over 12 hrs relative to vehicle-treated control; assay type: functional; outline: as §2
Rattus norvegicus [7] = experiment: Sleep-promoting activity in Wistar rat electroencephalographic model assessed as reduction of time spent in active wake at 100 mg/kg, po measured over 12 hrs relative to vehicle-treated control; assay type: functional; design: scale not given: the % may be the effect or the level left; outline: as §2
Rattus norvegicus [8] = experiment: Sleep-promoting activity in Wistar rat electroencephalographic model assessed as decrease in home cage activity at 100 mg/kg, po measured over 12 hrs relative to vehicle-treated control; assay type: functional; design: scale not given: the % may be the effect or the level left; outline: as §2
MDR1 (human) [9] = experiment: Apparent permeability across apical to basolateral side in MDCK cells expressing human MDR1; assay type: ADME, cell-based, Canis lupus familiaris; details: dog
MDR1 (human) [10] = experiment: Efflux ratio of apparent permeability […] to apical side in MDCK cells expressing human MDR1; assay type: ADME, cell-based, Canis lupus familiaris; details: dog
MDR1 (human) [11] = experiment: Apparent permeability across basolateral to apical side in MDCK cells expressing human MDR1; assay type: ADME, cell-based, Canis lupus familiaris; details: dog
Rattus norvegicus [12] = experiment: Sleep-promoting activity in Wistar rat electroencephalographic model assessed as increase in time spent in rapid eye movement sleep at 100 mg/kg, po measured over 12 hrs relative to vehicle-treated control; assay type: functional; outline: as §2
Rattus norvegicus [13] = experiment: Sleep-promoting activity in Wistar rat electroencephalographic model assessed as time spent in rapid eye movement sleep at 100 mg/kg, po measured over 12 hrs relative to total sleep time (reference value: 12.7 to 14.6%); assay type: functional; outline: as §2

## CNC(=O)[C@@H](c1ccccc1)N1CCn2c(C3CC3)nc(Cl)c2[C@@H]1CCc1ccc(C(F)(F)F)cc1F
[1]
  concentration at 3 h: 6.76 µM
[2]
  Kp at 3 h: 0.05
[3]
  pIC50: 7.03
Orexin receptor type 2
  pIC50: 7.59
[4]
  concentration at 3 h: 338 nM

## CCc1nc(Cl)c2n1CCN([C@@H](C(=O)NC)c1ccccc1)[C@H]2CCc1ccc(C(F)(F)F)c(Cl)c1
[1]
  concentration at 3 h: 1.6 µM
[2]
  Kp at 3 h: 0.08
[3]
  pIC50: 7.70
Orexin receptor type 2
  pIC50: 7.74
[4]
  concentration at 3 h: 128 nM

## CCc1nc(Cl)c2n1CCN([C@@H](C(=O)NC)c1ccccc1)[C@H]2CCc1cc(F)c(C(F)(F)F)cc1F
[3]
  pIC50: 7.49
Orexin receptor type 2
  pIC50: 7.77

## CCc1nc(Cl)c2n1CCN([C@@H](C(=O)NC)c1ccccc1)[C@H]2COc1ccc(C(F)(F)F)cc1
[3]
  pIC50: 6.37
Orexin receptor type 2
  pIC50: 8.05

## CCc1nc(Cl)c2n1CCN([C@@H](C(=O)NC)c1ccccc1)[C@H]2CCc1ccc(OC(F)F)cc1
[3]
  pIC50: 7.13
Orexin receptor type 2
  pIC50: 9.00

## CCc1nc(Cl)c2n1CCN([C@@H](C(=O)NC)c1ccccc1)[C@H]2CCc1ccc(F)c(C(F)(F)F)c1
[3]
  pIC50: 6.42
Orexin receptor type 2
  pIC50: 7.80

## CCc1nc(Cl)c2n1CCN([C@@H](C(=O)NC)c1ccccc1)[C@H]2CCc1ccc(C(F)(F)F)cc1F
[1]
  concentration at 3 h: 6.42 µM
[2]
  Kp at 3 h: 0.06
[3]
  pIC50: 7.35
Orexin receptor type 2
  pIC50: 7.92
[4]
  concentration at 3 h: 363 nM

## CCc1nc(Cl)c2n1CCN([C@@H](C(=O)NC)c1ccccc1)[C@H]2CCc1cc(F)c(C(F)(F)F)c(F)c1
[3]
  pIC50: 7.80
Orexin receptor type 2
  pIC50: 8.10

## CCc1nc(Cl)c2n1CCN([C@@H](C(=O)NC)c1ccccc1)[C@H]2COc1cccc(C(F)(F)F)c1
[3]
  pIC50: 6.51
Orexin receptor type 2
  pIC50: 8.40

## CCc1nc(Cl)c2n1CCN([C@@H](C(=O)NC)c1ccccc1)[C@@H]2CCc1ccc(C(F)(F)F)c(F)c1
[3]
  pIC50: 6.26
Orexin receptor type 2
  pIC50: 6.64

## CCc1nc(Cl)c2n1CCN([C@@H](C(=O)NC)c1ccccc1)[C@H]2CCc1ccc(C(F)(F)F)c(F)c1
[1]
  concentration at 3 h: 9.81 µM
Rattus norvegicus [5]
  Activity: 86.2%
Rattus norvegicus [6]
  Activity: 16%
Rattus norvegicus [7]
  Activity: 13%
Rattus norvegicus [8]
  Activity: 36%
[2]
  Kp at 3 h: 0.12
MDR1 (human) [9]
  Papp A→B: 1.98 ×10⁻⁶ cm/s
[3]
  pIC50: 7.74
Orexin receptor type 2
  pIC50: 8.15
MDR1 (human) [10]
  efflux ratio: 35
[4]
  concentration at 3 h: 1220 nM
MDR1 (human) [11]
  Papp B→A: 68.8 ×10⁻⁶ cm/s
Rattus norvegicus [12]
  Activity: 9%
Rattus norvegicus [13]
  Activity: 13.8%

## CCc1nc(Cl)c2n1CCN([C@@H](C(=O)NC)c1ccccc1)[C@H]2CCc1ccc(OC(F)(F)F)cc1
[3]
  pIC50: 6.69
Orexin receptor type 2
  pIC50: 7.74

## CCc1nc(Cl)c2n1CCN([C@@H](C(=O)NC)c1ccccc1)[C@H]2CCc1cccc(C(F)(F)F)c1
[3]
  pIC50: 7.14
Orexin receptor type 2
  pIC50: 8.00

## CCc1nc(Cl)c2n1CCN([C@@H](C(=O)NC)c1ccccc1)[C@H]2CCc1ccc(F)c(F)c1F
[1]
  concentration at 3 h: 0.387 µM
[2]
  Kp at 3 h: 0.05
[3]
  pIC50: 7.52
Orexin receptor type 2
  pIC50: 8.30
[4]
  concentration at 3 h: 18 nM

## CCc1nc(Cl)c2n1CCN([C@@H](C(=O)NC)c1ccccc1)[C@H]2CCc1cccc(C(F)(F)F)c1F
[1]
  concentration at 3 h: 1.85 µM
[2]
  Kp at 3 h: 0.07
[3]
  pIC50: 7.80
Orexin receptor type 2
  pIC50: 8.05
[4]
  concentration at 3 h: 136 nM

## CNC(=O)[C@@H](c1ccccc1)N1CCn2c(C3CC3)nc(Cl)c2[C@@H]1CCc1ccc(OC(F)F)c(F)c1
[3]
  pIC50: 6.77
Orexin receptor type 2
  pIC50: 8.70

## CCc1nc(Cl)c2n1CCN([C@@H](C(=O)NC)c1ccccc1)[C@H]2CCc1ccc(C#N)cc1
[3]
  pIC50: 5.41
Orexin receptor type 2
  pIC50: 7.80

## CNC(=O)[C@@H](c1ccccc1)N1CCc2cc(OC)c(OC)cc2[C@@H]1CCc1ccc(C(F)(F)F)cc1 [ALMOREXANT]
Rattus norvegicus [5]
  Activity: 85.8%
Rattus norvegicus [6]
  Activity: 20%
Rattus norvegicus [7]
  Activity: 20%
Rattus norvegicus [8]
  Activity: 43%
Rattus norvegicus [12]
  Activity: 38%
Rattus norvegicus [13]
  Activity: 14.2%

## CNC(=O)[C@@H](c1ccccc1)N1CCn2c(C3CC3)nc(Cl)c2[C@@H]1CCc1ccc(C(F)(F)F)cc1
[3]
  pIC50: 7.52

## CNC(=O)[C@@H](c1ccccc1)N1CCn2c(C3CC3)nc(Cl)c2[C@@H]1CCc1ccc(C(F)(F)F)c(F)c1
[1]
  concentration at 3 h: 6.8 µM
[2]
  Kp at 3 h: 0.07
[3]
  pIC50: 7.28
Orexin receptor type 2
  pIC50: 8.00
[4]
  concentration at 3 h: 450 nM

## CCc1nc(Cl)c2n1CCN([C@@H](C(=O)NC)c1ccccc1)[C@H]2CCc1ccc(C(F)(F)F)c(F)c1F
[1]
  concentration at 3 h: 6.77 µM
[2]
  Kp at 3 h: 0.1
[3]
  pIC50: 7.77
Orexin receptor type 2
  pIC50: 7.85
[4]
  concentration at 3 h: 695 nM
